Source: ChEMBL document CHEMBL3588772, “Synthesis, anti-mycobacterial activity and DNA sequence-selectivity of a library of biaryl-motifs containing polyamides” (Bioorg Med Chem, 2015)
Values after ≈ are worked out from the molar mass of the structure shown. Active and inactive are the calls of the source. The calls are words filed in the database; no cut-off is given here.

Legend:
[1] = system: Mycobacterium tuberculosis; test: Antimycobacterial activity against Mycobacterium tuberculosis H37Rv after 7 days; format: functional; details: 168 h
How it was run: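 HT-SPOTi agar growth inhibition in 96-well format. Serially diluted DMSO solutions were mixed into Middlebrook 7H10 agar (kept at 55 °C) with 0.05% glycerol and 10% OADC. Controls were DMSO-only wells and isoniazid. Each well received 2×10³ CFU of culture (pre-grown rolling at 2 rpm or standing, 37 °C). Plates ran 7 days at 37 °C. MIC = lowest concentration with no visible growth.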

[2] = Cytotoxicity against mouse RAW264.7 cells; format: cell-based
How it was run: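 RAW264.7 mouse macrophages assessed by resazurin viability assay. GIC50 interpolated at 50% viability versus control.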

[3] = Binding affinity to 192 base-pair fragment HexB (unknown origin) at 5 to 10 uM after 30 mins by DNaSeI footprinting assay
How it was run: (§1)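 Radiolabelled HexB fragment in 10 mM Tris–HCl pH 7.5 with 0.1 mM EDTA, mixed with ligand in 10 mM Tris–HCl pH 7.5 with 10 mM NaCl. Equilibrated 30 min at room temperature, then DNase I in 20 mM NaCl, 2 mM MgCl₂, 2 mM MnCl₂ for 1 min. Heated 100 °C 3 min, resolved on 8% denaturing polyacrylamide gels, phosphorimaged. GA purine markers and no-ligand control lanes included.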

[4] = Binding affinity to 192 base-pair fragment HexB (unknown origin) at 1 to 10 uM after 30 mins by DNaSeI footprinting assay; how it was run: as §1
[5] = Selectivity index, ratio of GIC50 for mouse RAW264.7 cells to MIC for Mycobacterium tuberculosis H37Rv; format: toxicity; details: read-out: Selectivity Index
How it was run: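 Cytotoxicity was measured in mouse macrophage RAW264.7 cells by resazurin viability readout. GIC50 was interpolated at 50% viability versus untreated control. SI = GIC50 divided by the M. tuberculosis MIC from the agar spot assay.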

[6] = system: unidentified; test: Binding affinity to 192 base-pair fragment HexB 5-TAATTA-3 (unknown origin) at 5 to 10 uM after 30 mins by DNaSeI footprinting assay; how it was run: as §1
[7] = Binding affinity to 192 base-pair fragment HexB 5-CAATTG-3 (unknown origin) at 5 to 10 uM after 30 mins by DNaSeI footprinting assay; how it was run: as §1
[8] = Binding affinity to 192 base-pair fragment HexB 5-TTATAA-3 (unknown origin) at 5 to 10 uM after 30 mins by DNaSeI footprinting assay; how it was run: as §1
[9] = Binding affinity to 5'-ACVHA-3' (V= A or G or C; H= C or T or A) (unknown origin) at 2 uM after 45 mins by ethidium bromide assay
How it was run: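 Hairpin oligonucleotides from a 512-member five-bp library at 1 µM base pairs final with 4.4 µM ethidium bromide in 0.1 M Tris–HCl, 0.1 M NaCl, pH 8. Fluorescence read after 15 min at room temperature (ex 545, em 595 nm). Ligand added at 2 µM final (DMSO), read again after 45 min. Triplicates; % fluorescence reduction relative to no-drug and no-DNA controls.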

[10] = system: unidentified; test: Binding affinity to 192 base-pair fragment HexB 5-AATATT-3 (unknown origin) at 1 to 10 uM after 30 mins by DNaSeI footprinting assay; how it was run: as §1
[11] = Binding affinity to 192 base-pair fragment HexB 5-ATTAAT-3 (unknown origin) at 1 to 10 uM after 30 mins by DNaSeI footprinting assay; how it was run: as §1
[12] = system: unidentified; test: Binding affinity to 192 base-pair fragment HexB 5-ACATAT-3 (unknown origin) at 1 to 10 uM after 30 mins by DNaSeI footprinting assay; how it was run: as §1

| SMILES | MIC [1] | GI50 [2] | Activity [3] | Activity [4] | selectivity ratio [5] | Activity [6] | Activity [7] | Activity [8] | Activity [9] | Activity [10] | Activity [11] | Activity [12] |
| --- | --- | --- | --- | --- | --- | --- | --- | --- | --- | --- | --- | --- |
| Cn1cc(NC(=O)c2cc(NC(=O)c3cc(NC=O)cn3C)cn2C)cc1C(=O)NCCC(=N)N [STALLIMYCIN] | 31.2 µg/mL (≈ 64.9 µM) | 62.5 µg/mL (≈ 130 µM) | Active | Active | 2 | Active | Active | Active | – | – | – | – |
| Cc1nc(-c2cnn(C)c2)sc1C(=O)Nc1cc(C(=O)Nc2cc(C(=O)NCCCN(C)C)n(C)c2)n(C)c1 | 31.2 µg/mL (≈ 56.6 µM) | 250 µg/mL (≈ 453 µM) | Active | Active | 8 | – | – | – | Active | Active | Active | Active |
| Cc1nc(-c2ccsc2)sc1C(=O)Nc1cc(C(=O)Nc2cc(C(=O)NCCCN(C)C)n(C)c2)n(C)c1 | 250 µg/mL (≈ 451 µM) | 62.5 µg/mL (≈ 113 µM) | – | – | 0.25 | – | – | – | – | – | – | – |
| CC(=O)Nc1ccc(-c2cc(C(=O)Nc3cc(C(=O)Nc4cc(C(=O)NCCCN(C)C)n(C)c4)n(C)c3)n(C)c2)cc1 | 125 µg/mL (≈ 213 µM) | 500 µg/mL (≈ 852 µM) | – | – | 4 | – | – | – | – | – | – | – |
| CC(=O)Nc1ccc(-c2csc(C(=O)Nc3cc(C(=O)Nc4cc(C(=O)NCCCN(C)C)n(C)c4)n(C)c3)c2)cc1 | 62.5 µg/mL (≈ 106 µM) | 62.5 µg/mL (≈ 106 µM) | – | – | 1 | – | – | – | – | – | – | – |
| CO[C@H]1/C=C/O[C@@]2(C)Oc3c(C)c(O)c4c(O)c(c(/C=N/N5CCN(C)CC5)c(O)c4c3C2=O)NC(=O)/C(C)=C\C=C\[C@H](C)[C@H](O)[C@@H](C)[C@@H](O)[C@@H](C)[C@H](OC(C)=O)[C@@H]1C [RIFAMPIN] | 0.05 µg/mL (≈ 0.0608 µM) | 700 µg/mL (≈ 851 µM) | – | – | 14000 | – | – | – | – | – | – | – |
| CC(=O)Nc1cccc(-c2ccc(C(=O)Nc3cc(C(=O)Nc4cc(C(=O)NCCCN(C)C)n(C)c4)n(C)c3)o2)c1 | 125 µg/mL (≈ 218 µM) | 500 µg/mL (≈ 872 µM) | – | – | 4 | – | – | – | – | – | – | – |
| NNC(=O)c1ccncc1 [ISONIAZID] | 0.05 µg/mL (≈ 0.365 µM) | 3000 µg/mL (≈ 21900 µM) | – | – | 60000 | – | – | – | – | – | – | – |
| CC(=O)Nc1ccc(-c2ccc(C(=O)Nc3cc(C(=O)Nc4cc(C(=O)NCCCN(C)C)n(C)c4)n(C)c3)o2)cc1 | 125 µg/mL (≈ 218 µM) | 250 µg/mL (≈ 436 µM) | – | – | 2 | – | – | – | – | – | – | – |
